This passage reports k obs / 1 results from ChEMBL document CHEMBL1129346, “First examples of peptidomimetic inhibitors of interleukin-1 beta converting enzyme” (J Med Chem, 1996).

For test [1], the target named is T1, Caspase-1 (Homo sapiens) (UniProt P29466).
T1 sequence (whole entry): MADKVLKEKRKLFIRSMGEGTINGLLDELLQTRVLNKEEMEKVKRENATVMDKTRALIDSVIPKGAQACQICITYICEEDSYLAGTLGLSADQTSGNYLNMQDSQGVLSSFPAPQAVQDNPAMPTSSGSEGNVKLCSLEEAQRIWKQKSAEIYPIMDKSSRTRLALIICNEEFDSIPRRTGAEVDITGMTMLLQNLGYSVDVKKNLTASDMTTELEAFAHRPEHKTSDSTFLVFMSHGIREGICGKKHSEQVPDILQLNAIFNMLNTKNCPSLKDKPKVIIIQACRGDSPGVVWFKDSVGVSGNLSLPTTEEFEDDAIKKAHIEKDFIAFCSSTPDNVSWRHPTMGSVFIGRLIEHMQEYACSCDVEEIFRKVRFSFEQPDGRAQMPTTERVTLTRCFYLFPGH
Briefly: The binding affinity of compound was measured against Interleukin-1-beta converting enzyme in monocytic cells. The class given is cell-based. In short, it runs like this: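 ICE was partially purified from THP-1 cells by DEAE-Sephacel and Sephadex G-75 steps. The assay buffer was 10 mM HEPES pH 7.5 with 25% glycerol and 1 mM DTT, and the substrate was 10 μM Suc-Tyr-Val-Ala-Asp-AMC. Fluorescence progress curves were recorded at 37 °C over 30 min, and the nonlinear curves were analysed by the Tian–Tsou method. Standard error was <10%.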

The target of test [2] is T1, Caspase-1 (Homo sapiens). In words: Second order rate constant of inactivation for compound was measured against Interleukin-1-beta converting enzyme partially purified from THP-1 cells. In short, it runs like this: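 ICE was partially purified from THP-1 cells by DEAE-Sephacel and Sephadex G-75 steps. Fluorescence progress curves were recorded at 37 °C over 30 min, and the nonlinear curves were analysed by the Tian–Tsou method. Standard error was <10%.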

Compound `O=C(O)C[C@H](NC(=O)Cn1c(-c2ccc(F)cc2)ncc(NC(=O)OCc2ccccc2)c1=O)C(=O)COc1cc(C(F)(F)F)nn1-c1ccccc1` came in with a k obs / 1 on Caspase-1 (Homo sapiens) [1] of 157000 M⁻¹ s⁻¹.
In turn, `O=C(O)C[C@H](NC(=O)Cn1c(-c2ccc(F)cc2)ncc(NC(=O)OCc2ccccc2)c1=O)C(=O)COC(=O)c1c(Cl)cccc1Cl` gave a k obs / 1 on Caspase-1 (Homo sapiens) [2] of 268000 M⁻¹ s⁻¹.
Still for that read-out and setting: under `Cc1ncc(NC(=O)OCc2ccccc2)c(=O)n1CC(=O)N[C@@H](CC(=O)O)C(=O)COc1cc(C(F)(F)F)nn1-c1ccccc1` stands 95000 M⁻¹ s⁻¹.
On the same count and under the same terms, under `O=C(O)C[C@H](NC(=O)Cn1c(-c2cccnc2)ncc(NC(=O)OCc2ccccc2)c1=O)C(=O)COc1cc(C(F)(F)F)nn1-c1ccccc1` stands 145000 M⁻¹ s⁻¹.
The same measure, in the same setting: to `CN(C)CCCCCC(=O)Nc1cnc(-c2ccc(F)cc2)n(CC(=O)N[C@@H](CC(=O)O)C(=O)COC(=O)c2c(Cl)cccc2Cl)c1=O` belongs 90000 M⁻¹ s⁻¹; to `CC(C)[C@H](NC(=O)OCc1ccccc1)C(=O)N[C@@H](C)C(=O)N[C@@H](CC(=O)O)C(=O)COC(=O)c1c(Cl)cccc1Cl`, 432000 M⁻¹ s⁻¹.
In turn, `Nc1cnc(-c2ccc(F)cc2)n(CC(=O)N[C@@H](CC(=O)O)C(=O)COC(=O)c2c(Cl)cccc2Cl)c1=O` yielded a k obs / 1 on Caspase-1 (Homo sapiens) [2] of 36000 M⁻¹ s⁻¹.
With `O=C(O)C[C@H](NC(=O)Cn1c(-c2ccc(F)cc2)ncc(NC(=O)OCc2ccccc2)c1=O)C(=O)COP(=O)(c1ccccc1)c1ccccc1`, the k obs / 1 on Caspase-1 (Homo sapiens) [1] came to 145000 M⁻¹ s⁻¹.
The compound `O=C(O)C[C@H](NC(=O)Cn1c(-c2ccc(F)cc2)ncc(NS(=O)(=O)c2ccccc2)c1=O)C(=O)COC(=O)c1c(Cl)cccc1Cl` returned a k obs / 1 at Caspase-1 (Homo sapiens) [2] of 90000 M⁻¹ s⁻¹.
On the same count and under the same terms, under `O=C(O)C[C@H](NC(=O)Cn1c(-c2ccc(F)cc2)ncc(NC(=O)c2ccco2)c1=O)C(=O)COC(=O)c1c(Cl)cccc1Cl` stands 46000 M⁻¹ s⁻¹; under `O=C(O)C[C@H](NC(=O)Cn1c(-c2ccc(F)cc2)ncc(NC(=O)NCc2ccccc2)c1=O)C(=O)COC(=O)c1c(Cl)cccc1Cl`, 148000 M⁻¹ s⁻¹.
